Source: ChEMBL document CHEMBL4321820, “Identification and Optimization of Mechanism-Based Fluoroallylamine Inhibitors of Lysyl Oxidase-like 2/3” (J Med Chem, 2019)
Calls of active or inactive are those of the source. The rule behind the calls is not given here.

Key:
[1] = test system: Mus musculus; assay: Antifibrotic activity in bleomycin-induced C57BL/6 mouse model of lung fibrosis assessed as reduction in Ashcroft score at 15 mg/kg, ip administered on day 7 to 27 measured on day 28 by H and E staining based microscopy; type: functional, organism-based
Outline: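 Female C57BL/6 mice, 6-8 weeks old, under isoflurane received intranasal bleomycin sulphate 0.05 U/mouse in PBS; controls got PBS. Once-daily i.p. treatment days 7-27, n=12/group; imatinib 50 mg/kg i.p. as comparator. Sacrifice at day 28; lung fibrosis scored by Ashcroft score.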

[2] = test system: Mus musculus; assay: Effect on plasma AST level in CCl4-induced BALB/c mouse model of liver fibrosis at 15 mg/kg, po administered once daily for 6 weeks; type: ADME, organism-based; conditions: in vivo, 1008 h
Outline: (§1)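 CCl4 liver fibrosis in female BALB/c mice: CCl4 i.p. (1 mL/kg 25% in olive oil) twice weekly for 6 weeks, sacrifice 48 h after final injection. Oral once-daily dosing weeks 1-6 or weeks 4-6; imatinib 50 mg/kg daily weeks 1-6. ALT and AST measured in plasma.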

[3] = test system: Mus musculus; assay: Antifibrotic activity in CCl4-induced BALB/c mouse model of liver fibrosis assessed as reduction in liver fibrosis area at 15 mg/kg, po administered once daily for 6 weeks by alpha-SMA staining based microscopy; type: functional, organism-based
Outline: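 Female BALB/c mice given CCl4 i.p. (1 mL/kg of 25% CCl4 in olive oil) twice weekly for 6 weeks; sacrificed 48 h after last dose. Test articles oral, once daily: prophylactic weeks 1-6 or therapeutic weeks 4-6; imatinib control 50 mg/kg daily weeks 1-6. One formalin-fixed liver lobe stained for Picro Sirius Red and α-SMA; fibrotic area as % of total liver area; mean ± SEM, one-way ANOVA with Dunnett's test.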

[4] = test system: Mus musculus; assay: Effect on plasma ALT level in CCl4-induced BALB/c mouse model of liver fibrosis at 5 to 15 mg/kg, po administered once daily at week 4 to 6; type: ADME, organism-based; conditions: in vivo; outline: as §1
[5] = test system: Mus musculus; assay: Effect on plasma AST level in CCl4-induced BALB/c mouse model of liver fibrosis at 5 to 15 mg/kg, po administered once daily at week 4 to 6; type: ADME, organism-based; conditions: in vivo; outline: as §1
[6] = Stability in rat plasma assessed as half life; type: ADME, cell-free
[7] = Stability in rat plasma assessed as half life
[8] = Oral bioavailability in rat; type: ADME, organism-based; conditions: in vivo
[9] = molecular target: T1, Lysyl oxidase homolog 2 (Homo sapiens, UniProt Q9Y4K0); assay: Inhibition of LOXL2 in human IMR90 cells using putrescine as substrate preincubated with enzyme for 30 mins followed by substrate addition and measured every 2.5 mins for 30 mins by Amplex-Red oxidation assay; type: cell-based
T1 sequence (Q9Y4K0 whole entry): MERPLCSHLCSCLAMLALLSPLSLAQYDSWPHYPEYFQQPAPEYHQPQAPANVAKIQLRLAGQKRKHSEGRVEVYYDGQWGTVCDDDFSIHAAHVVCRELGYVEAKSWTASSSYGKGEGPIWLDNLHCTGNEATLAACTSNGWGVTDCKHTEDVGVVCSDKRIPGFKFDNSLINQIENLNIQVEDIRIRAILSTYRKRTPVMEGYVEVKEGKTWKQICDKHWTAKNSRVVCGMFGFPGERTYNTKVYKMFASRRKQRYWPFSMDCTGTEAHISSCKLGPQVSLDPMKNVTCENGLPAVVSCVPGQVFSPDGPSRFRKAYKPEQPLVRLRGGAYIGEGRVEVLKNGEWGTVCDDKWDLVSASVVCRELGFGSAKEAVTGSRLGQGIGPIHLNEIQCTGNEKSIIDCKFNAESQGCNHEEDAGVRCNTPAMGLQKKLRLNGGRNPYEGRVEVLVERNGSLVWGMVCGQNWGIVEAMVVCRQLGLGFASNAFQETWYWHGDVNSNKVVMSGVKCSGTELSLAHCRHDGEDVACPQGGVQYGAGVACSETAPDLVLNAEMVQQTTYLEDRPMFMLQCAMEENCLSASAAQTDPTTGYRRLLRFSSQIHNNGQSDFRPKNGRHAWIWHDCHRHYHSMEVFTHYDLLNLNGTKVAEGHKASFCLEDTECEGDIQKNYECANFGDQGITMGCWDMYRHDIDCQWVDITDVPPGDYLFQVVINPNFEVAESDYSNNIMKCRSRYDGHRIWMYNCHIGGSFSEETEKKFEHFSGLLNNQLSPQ
Outline: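 IMR90 fibroblasts grown in MEM/10% FBS to 80% confluence, then 48-72 h in phenol-red-free 0.1% FBS medium. Conditioned medium concentrated 40-fold (10 kDa). LOX and LOXL2 separated on a 50 kDa filter in 6 M urea/borate, then diluted back to 1.2 M urea. Preincubated 30 min at 37 °C with compound; Amplex Red/HRP/putrescine readout every 2.5 min over 30 min.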

[10] = molecular target: T2, Lysyl oxidase homolog 2 (Mus musculus, UniProt P58022); assay: Inhibition of recombinant mouse C-terminal His-tagged LOLX2 (26-776 residues) expressed in mouse myeloma cells using putrescine as substrate preincubated with enzyme for 30 mins followed by substrate addition and measured every 2.5 mins for 30 mins by Amplex-Red oxidation assay
T2 sequence (P58022 whole entry): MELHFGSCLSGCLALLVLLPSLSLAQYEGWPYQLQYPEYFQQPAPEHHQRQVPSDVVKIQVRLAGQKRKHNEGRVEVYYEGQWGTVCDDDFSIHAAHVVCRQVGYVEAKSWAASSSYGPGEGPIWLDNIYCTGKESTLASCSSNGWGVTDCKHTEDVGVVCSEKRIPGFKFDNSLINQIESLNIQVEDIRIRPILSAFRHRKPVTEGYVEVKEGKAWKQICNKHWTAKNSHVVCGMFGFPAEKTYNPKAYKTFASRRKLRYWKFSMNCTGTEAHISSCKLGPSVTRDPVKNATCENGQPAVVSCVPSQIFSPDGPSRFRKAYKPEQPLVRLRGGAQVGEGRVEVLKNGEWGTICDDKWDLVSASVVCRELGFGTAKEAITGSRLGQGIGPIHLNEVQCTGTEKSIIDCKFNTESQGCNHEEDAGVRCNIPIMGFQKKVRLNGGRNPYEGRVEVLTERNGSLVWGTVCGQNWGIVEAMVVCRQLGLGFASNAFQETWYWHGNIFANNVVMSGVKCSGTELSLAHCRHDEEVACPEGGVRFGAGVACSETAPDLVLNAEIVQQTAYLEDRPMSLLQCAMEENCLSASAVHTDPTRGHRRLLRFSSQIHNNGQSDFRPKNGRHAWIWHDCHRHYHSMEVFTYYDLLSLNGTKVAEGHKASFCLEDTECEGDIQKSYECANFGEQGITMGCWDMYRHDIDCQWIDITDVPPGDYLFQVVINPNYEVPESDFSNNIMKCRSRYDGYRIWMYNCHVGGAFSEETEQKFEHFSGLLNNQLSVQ
Outline: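 LOXL2 enzyme preincubated with compound for 30 min at 37 °C, then Amplex Red (120 µM) / HRP (1.5 U/mL) mix containing 5 mM putrescine added. Buffer: 1.2 M urea, 50 mM sodium borate, pH 8.2. H2O2 fluorescence (ex 565/em 590) read every 2.5 min for 30 min at 37 °C; BAPN 100 µM as positive control; n≥2.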

[11] = Stability in human plasma assessed as half life

half-life [6] | half-life [7] | bioavailability [8] | IC50 [9] | IC50 [10] | half-life [11] | Structure (SMILES) | inhibition [1] | Activity [2] | inhibition [3] | Activity [4] | Activity [5]
– | – | – | – | – | – | CCOC(=O)c1ccc2c(c1)c(-c1cccc(S(=O)(=O)N(C)C)c1)c(C)n2C/C(F)=C/CN.Cl | Active | Non-Toxic | Active | Non-Toxic | Non-Toxic
> 120 min | > 120 min | < 1% | 9 nM | 6 nM | > 120 min | Cc1c(-c2cccc(S(=O)(=O)N(C)C)c2)c2cc(C(=O)O)ccc2n1C/C(F)=C/CN.Cl | – | – | – | – | –
